Most compounds without a hit are left out; they make up all but 2.7% or so of the library.
PAFAH1B3 inh = PAFAH1B3 enzyme inhibitors, primary screen, biochemical, fluorescence polarization, human. recombinant PAFAH1B3, FP-rhodamine probe. AID 492972, 2010. Platelet-activating factor acetylhydrolase IB subunit alpha1 (Homo sapiens), Q15102. inhibition, % at 3.39 µM. 0.28% of 340,000 active;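 active = inhibition above the screen-wide average of all tested compounds plus 3 SD, cut at about 25% in these data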;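 note: 0% = enzyme with DMSO only and 100% = wells lacking PAFAH1B3 protein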
Target sequence (Q15102 whole entry, looked up): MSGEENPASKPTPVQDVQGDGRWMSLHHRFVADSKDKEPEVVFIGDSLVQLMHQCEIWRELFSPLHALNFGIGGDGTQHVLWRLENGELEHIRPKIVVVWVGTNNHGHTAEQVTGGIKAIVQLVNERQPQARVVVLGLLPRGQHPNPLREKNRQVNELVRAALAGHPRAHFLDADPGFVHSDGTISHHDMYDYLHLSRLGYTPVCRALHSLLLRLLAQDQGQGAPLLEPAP
pPAFAH inh = pPAFAH enzyme inhibitors, primary screen, biochemical, fluorescence polarization, human. Platelet-activating factor acetylhydrolase (Homo sapiens), Q13093. recombinant pPAFAH, FP-rhodamine probe fluorescence polarization. inhibition, % at 3.39 µM. 1.5% of 330,000 active;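 active = inhibition above the mean inhibition across the screen plus 3 SD, cut at about 25% in these data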;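 note: inhibitors block binding of the rhodamine activity-based probe so polarization drops; 0% = enzyme with DMSO and 100% = wells lacking pPAFAH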
RBBP9 inhibitor = human RBBP9 inhibitors, primary screen, biochemical, fluorescence polarization, FP-Rh probe, HTS; Serine hydrolase RBBP9 (Homo sapiens), O75884; recombinant RBBP9; inhibition, % at 7.94 µM; 0.2% of 220,000 active;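 active = inhibition above the campaign mean of all tested compounds plus 3 SD, cut at about 14% in these data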;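 note: plate controls were DMSO wells with RBBP9 for no effect and wells lacking RBBP9 protein for full effect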
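Measured by: FP readout at 525/598 nm; material: recombinant human RBBP9; also added: Serine-hydrolase probe FP-Rh, 375 nM pre-mixing; medium: Tris buffer pH 8.0, NaCl, Pluronic; replication: one well per compound; doses: one concentration, 7.94 µM nominal, 0.794% DMSO; timing: preincubation 30 min plus labeling 45 min at 25 °C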
PAFAH2 FP inh = PAFAH2 enzyme inhibitors, primary screen, biochemical, fluorescence polarization, human; 0.99% of 340,000 active; Platelet-activating factor acetylhydrolase 2, cytoplasmic (Homo sapiens), Q99487; recombinant PAFAH2, FP-rhodamine activity probe; inhibition, % at 3.39 µM;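 active = inhibition above the mean over all tested compounds plus 3 SD, cut at about 30% in these data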;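 note: inhibitors block probe labeling of enzyme so polarization drops; 0% = enzyme with DMSO and 100% = wells lacking PAFAH2 protein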
PAFAH1B2 inh = PAFAH1B2 enzyme inhibitors, primary screen, biochemical, fluorescence polarization, human. Platelet-activating factor acetylhydrolase IB subunit alpha2 (Homo sapiens), P68402. recombinant PAFAH1B2, FP-rhodamine activity probe. inhibition, % at 3.39 µM. 1.2% of 340,000 active. AID 492953, 2010;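 active = inhibition above the mean of all tested compounds plus 3 SD, cut at about 24% in these data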;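 note: 0% = enzyme with DMSO and 100% = wells lacking PAFAH1B2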
Target sequence (P68402 whole entry, looked up): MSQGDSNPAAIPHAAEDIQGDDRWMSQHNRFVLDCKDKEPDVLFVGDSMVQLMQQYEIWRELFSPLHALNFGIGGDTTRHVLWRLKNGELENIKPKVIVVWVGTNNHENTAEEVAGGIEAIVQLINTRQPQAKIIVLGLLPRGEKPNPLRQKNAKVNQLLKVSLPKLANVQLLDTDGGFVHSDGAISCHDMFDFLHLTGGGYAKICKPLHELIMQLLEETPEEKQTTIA
PAFAH2 FP conf = PAFAH2 enzyme inhibitors, confirmation, biochemical, fluorescence polarization, human; shares compounds with PAFAH2 FP inh; recombinant PAFAH2, FP-rhodamine activity probe; inhibition, % at 3.39 µM; 65% of 2,300 active;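 active = mean inhibition over three repeats above a set limit taken from the earlier primary screen, cut at about 30% in these data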;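 note: inhibitor blocks binding of rhodamine activity probe so polarization falls; 0% = enzyme with DMSO and 100% = wells lacking PAFAH2 protein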
Active calls of the source: *; x = not tested or not shown.

SMILES | PAFAH1B3 inh | pPAFAH inh | RBBP9 inhibitor | PAFAH2 FP inh | PAFAH1B2 inh | PAFAH2 FP conf
Cc1cc(C)c(S(=O)(=O)N(CC(=O)N2CCCC2)C2CCCCC2)c(C)c1 | 11 | 4 | -4 | 2 | 1 | x
CCCCCCOC(=O)c1ccc(OC(=O)c2cccnc2)cc1 | -4 | 9 | 0 | 41* | 7 | 32*
CCN(C(=O)CSc1cc(C)c2ccccc2n1)C1CCS(=O)(=O)C1 (stereo not given) | 4 | 4 | -7 | -2 | 3 | x
COc1cccc(/C=C/C(=O)OCC(=O)NC2CC2)c1OC | 16 | 6 | x | 68* | 5 | 58*
O=C(COC(=O)c1ccc2c(c1)OCCO2)Nc1cccc(S(=O)(=O)N2CCOCC2)c1 | 0 | 4 | 0 | 65* | 4 | 56*
COc1ccc(CNC(=O)Cc2ccc(NC(=O)C3=C(C)OCCS3)cc2)cc1 | -2 | 24 | x | 2 | -3 | x
O=C(COC(=O)/C=C/c1ccc(Cl)cc1)Nc1ccccc1 | 8 | 3 | 0 | 73* | 2 | 72*
O=C(COC(=O)c1ccccc1Br)NC1CCCC1 | 4 | 7 | x | 52* | 6 | 35*
CCOc1cc(C(=O)OCC(=O)c2c[nH]c3ccccc23)ccc1OCC(=O)N1CCOCC1 | 5 | 5 | -6 | 45* | -1 | 33*
CCN1C(=O)[C@H]2[C@@H](c3ccc(-c4ccc(F)cc4)cc3)N[C@@](C)(C(=O)OC)[C@H]2C1=O | 9 | 2 | x | -5 | 1 | x
CC(=O)c1c(C)[nH]c(C(=O)COC(=O)C2(C)CC2(Cl)Cl)c1C (stereo not given) | 4 | -2 | x | 15 | 15 | x
O=C(NC(=S)NCc1ccccc1)c1ccccc1[N+](=O)[O-] | 1 | -2 | 2 | 6 | 0 | x
Cc1ccc(S(=O)(=O)N2CCN(C(=O)COC(=O)C3CC3C)CC2)c(C)c1 (stereo not given) | 8 | 6 | x | 11 | -2 | x
CCOc1ccc(NC(=O)CN2CCCC2c2cccs2)cc1S(=O)(=O)N1CCCCC1 (stereo not given) | 3 | -1 | x | 6 | 2 | x
Cc1ccc(NC(=O)COC(=O)c2ccn(C)n2)cc1 | -1 | 3 | -1 | 68* | 1 | 63*
O=C(COC(=O)c1ccc(F)c(S(=O)(=O)N2CCOCC2)c1)Nc1ccc2c(c1)OCO2 | 4 | x | x | 78* | 2 | 65*
Cc1ccc(NC(=O)CN(C)S(=O)(=O)c2cnc[nH]2)c(C)c1 | 3 | 0 | x | 3 | 9 | x
COCCN(CC1CCCN(C2Cc3ccccc3C2)C1)C(=O)CSC (stereo not given) | 1 | -2 | x | 37* | 2 | 23
Cc1ccc(N2C(=O)[C@@H]3[C@H](C2=O)[C@H]2C=CC=NN2[C@@H]3C(=O)Nc2ccc(Cl)cc2)cc1 | -10 | 21 | -8 | -1 | -1 | x
Cc1ccc(C(=O)NCC(=O)OCC(=O)Nc2ccc(Cl)cc2C(F)(F)F)cc1C | 9 | 18 | -10 | 4 | -2 | x
CC1CCCC(NC(=O)COC(=O)c2cccc(NS(=O)(=O)/C=C/c3ccccc3)c2)C1C (stereo not given) | 3 | 9 | -2 | 46* | 2 | 40*
CC1(C)C(/C=C/C=C/C=C/C=C2\N(CCCCS(=O)(=O)O)c3ccc4ccccc4c3C2(C)C)=[N+](CCCCS(=O)(=O)[O-])c2ccc3ccccc3c21 | -32 | 29* | x | 43* | -12 | 26
O=C(c1cnn(C(=O)c2ccco2)c1)c1cc(Cl)cc(Cl)c1O | 7 | -1 | x | 11 | 4 | x
CC(NC(=O)C(C)N1CCN(S(=O)(=O)c2ccccc2)CC1)c1ccccc1 (stereo not given) | -10 | -1 | x | 6 | 4 | x
O=C(COC(=O)c1cccs1)Nc1ccccc1[N+](=O)[O-] | -3 | 2 | -2 | 75* | 3 | 68*
CCC1(C)Cc2c(sc3c2c(=O)n(C)c2nnc(SCC(=O)c4ccc(Cl)cc4)n32)CO1 (stereo not given) | x | x | -3 | x | x | x
Cc1nc2sc3c(c2c(=O)o1)CC(C)(C)OC3 | 2 | 1 | -4 | 4 | -1 | x

Assay outcomes (PubChem BioAssay)
